Laboratory results reported in ChEMBL document CHEMBL2010694, “Indolyl and dihydroindolyl N-glycinamides as potent and in vivo active NPY5 antagonists” (Bioorg Med Chem Lett, 2012).
In brackets after ≈: the same amount, converted by molar mass. Activity calls are given as the source filed them. The rule behind the calls is not given here.

How the values were obtained:
[1] = Tmax in Sprague-Dawley rat plasma at 2 mg/kg, po and 1 mg/kg, iv after 24 hrs wash out period by HPLC analysis; assay type: ADME, organism-based
How it was run: (§1)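 Male Sprague-Dawley rats (200–250 g), jugular and carotid artery cannulated; compound dissolved in 20% beta cyclodextrin, pH adjusted with methane sulfonic acid. Serial blood sampled at 12 time points over 24 h post dose by automated sampler; plasma from centrifugation analysed by HPLC; PK parameters by non-compartmental analysis of plasma concentration–time profile.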

[2] = Drug uptake in cPP-induced feeding Sprague-Dawley rat model brain at 1 mg/kg, po after 1 hr; assay type: ADME, organism-based; design: dose 1 mg/kg, route oral; conditions: read-out: Drug uptake
How it was run: (§2)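 Satellite animals from the cPP feeding study dosed orally at 0.1, 1 or 10 mg/kg; plasma (ng/mL) and brain (ng/g) levels measured 1 h after dosing.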

[3] = molecular target: T1, Neuropeptide Y receptor type 5 (Homo sapiens, UniProt Q15761); test: Displacement of [125I]peptide YY from human NPY5 receptor
T1 sequence (Q15761 whole entry): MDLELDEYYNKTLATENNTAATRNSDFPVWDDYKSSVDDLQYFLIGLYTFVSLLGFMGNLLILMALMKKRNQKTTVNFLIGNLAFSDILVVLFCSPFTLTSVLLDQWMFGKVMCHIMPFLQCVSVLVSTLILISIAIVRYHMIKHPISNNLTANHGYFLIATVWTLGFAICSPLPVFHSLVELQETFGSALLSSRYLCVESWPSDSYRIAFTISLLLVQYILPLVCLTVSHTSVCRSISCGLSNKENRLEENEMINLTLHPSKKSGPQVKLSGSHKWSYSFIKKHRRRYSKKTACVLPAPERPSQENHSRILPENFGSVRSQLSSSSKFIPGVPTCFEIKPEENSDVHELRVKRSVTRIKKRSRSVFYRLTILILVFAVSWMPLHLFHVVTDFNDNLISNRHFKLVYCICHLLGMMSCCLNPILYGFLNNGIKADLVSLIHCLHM

MDR [4] = test: Apparent permeability from basolateral to apical side in MDCK cells expressing MDR; assay type: ADME, cell-based, Canis lupus familiaris; conditions: dog, MDCK-MDR1
How it was run: (§3)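 Bidirectional permeability (A–B and B–A) across a Pgp-overexpressing mdr-MDCK cell monolayer; efflux ratio derived from the two Papp values, given in 10^-6 cm/s.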

[5] = Protein binding in human; assay type: ADME, organism-based; conditions: plasma, read-out: PB (converted)
[6] = Absolute oral bioavailability in Sprague-Dawley rat at 2 mg/kg after 24 hrs wash out period by HPLC analysis; assay type: ADME, organism-based; conditions: in vivo; how it was run: as §1
[7] = Plasma concentration in cPP-induced feeding Sprague-Dawley rat model at 1 mg/kg, po after 1 hr; assay type: ADME, organism-based; design: dose 1 mg/kg, route oral; how it was run: as §2
Cytochrome P450 1A2 = molecular target: T2, Cytochrome P450 1A2 (Homo sapiens, UniProt P05177); test: Inhibition of CYP1A2; assay type: ADME
T2 sequence (P05177 whole entry): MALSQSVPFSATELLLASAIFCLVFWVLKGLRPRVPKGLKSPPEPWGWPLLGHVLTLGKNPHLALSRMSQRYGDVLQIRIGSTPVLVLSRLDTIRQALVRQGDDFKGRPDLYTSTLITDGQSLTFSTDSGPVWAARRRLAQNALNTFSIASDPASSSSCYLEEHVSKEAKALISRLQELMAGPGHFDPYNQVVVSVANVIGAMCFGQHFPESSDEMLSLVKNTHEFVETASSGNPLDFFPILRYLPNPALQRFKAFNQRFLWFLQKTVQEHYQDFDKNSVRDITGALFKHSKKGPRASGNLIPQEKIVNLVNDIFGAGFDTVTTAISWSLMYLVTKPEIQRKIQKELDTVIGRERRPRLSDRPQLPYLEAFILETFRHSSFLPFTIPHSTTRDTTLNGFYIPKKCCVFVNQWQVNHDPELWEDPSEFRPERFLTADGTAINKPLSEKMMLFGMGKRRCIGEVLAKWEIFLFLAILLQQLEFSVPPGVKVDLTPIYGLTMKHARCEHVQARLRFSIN

Brain = test: Drug uptake in Sprague-Dawley rat brain at 10 mg/kg, po by LC-MS/MS analysis; assay type: ADME, organism-based; design: dose 10 mg/kg, route oral; conditions: in vivo, read-out: Drug uptake
How it was run: (§4)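 Male Sprague-Dawley rats (300–350 g), femoral artery cannulated; single 10 mg/kg oral dose in an appropriate vehicle, N = 3. Blood taken predose, 1, 2 and 4 h; brains then collected and stored at -80 °C. Equal portions of plasma or homogenized brain from the three rats pooled per time point, protein precipitated, quantified by LC/MS/MS.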

[8] = Volume of distribution at steady state in Sprague-Dawley rat plasma at 2 mg/kg, po and 1 mg/kg, iv after 24 hrs wash out period by HPLC analysis; assay type: ADME, organism-based; conditions: read-out: Vdss; how it was run: as §1
Liver microsomes [9] = test: Intrinsic clearance in rat liver microsomes at 1 uM by LC/MS analysis; assay type: ADME, Microsome
How it was run: (§5)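 Compound incubated with human or rat liver microsomes; reaction quenched with acetonitrile, centrifuged, and remaining drug in supernatant measured by LC/MS to estimate T1/2, from which intrinsic clearance was derived.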

[10] = Solubility of the compound at pH 7.4; assay type: physicochemical; conditions: buffer
Cytochrome P450 3A4 = Cytochrome P450 3A4 (Homo sapiens, UniProt P08684); test: Inhibition of CYP3A4; assay type: ADME
Cytochrome P450 2C19 = Cytochrome P450 2C19 (Homo sapiens, UniProt P33261); test: Inhibition of CYP2C19; assay type: ADME
Cytochrome P450 2D6 = Cytochrome P450 2D6 (Homo sapiens, UniProt P10635); test: Inhibition of CYP2D6; assay type: ADME
[11] = Drug uptake in Sprague-Dawley rat brain at 10 mg/kg, po after 1 hr by LC-MS/MS analysis; assay type: ADME, organism-based; design: dose 10 mg/kg, route oral; conditions: read-out: Drug uptake; how it was run: as §4
MDR [12] = test: Apparent permeability from apical to basolateral side in MDCK cells expressing MDR; assay type: ADME, cell-based, Canis lupus familiaris; conditions: dog, MDCK-MDR1; how it was run: as §3
[13] = Clearance in Sprague-Dawley rat plasma at 2 mg/kg, po and 1 mg/kg, iv after 24 hrs wash out period by HPLC analysis; assay type: ADME, organism-based; how it was run: as §1
Plasma = test: Plasma concentration in Sprague-Dawley rat at 10 mg/kg, po by LC-MS/MS analysis; assay type: ADME, organism-based; design: dose 10 mg/kg, route oral; conditions: in vivo; how it was run: as §4
[14] = Clearance in Sprague-Dawley rat blood at 2 mg/kg, po and 1 mg/kg, iv after 24 hrs wash out period by HPLC analysis; assay type: ADME, organism-based; conditions: whole blood; how it was run: as §1
[15] = Plasma concentration in cPP-induced feeding Sprague-Dawley rat model at 0.1 mg/kg, po after 1 hr; assay type: ADME, organism-based; design: dose 0.1 mg/kg, route oral; how it was run: as §2
Liver microsomes [16] = test: Intrinsic clearance in human liver microsomes at 1 uM by LC/MS analysis; assay type: ADME, Microsome; how it was run: as §5
[17] = Drug uptake in cPP-induced feeding Sprague-Dawley rat model brain at 0.1 mg/kg, po after 1 hr; assay type: ADME, organism-based; design: dose 0.1 mg/kg, route oral; conditions: read-out: Drug uptake; how it was run: as §2
[18] = Plasma concentration in cPP-induced feeding Sprague-Dawley rat model at 10 mg/kg, po after 1 hr; assay type: ADME, organism-based; design: dose 10 mg/kg, route oral; how it was run: as §2
Rattus norvegicus [19] = test: Antiobesity activity in cPP-induced feeding in Sprague-Dawley rat model assessed as reduction in food intake at 0.1 to 10 mg/kg, po measured 1 hr post cpp challenge; assay type: functional, organism-based
How it was run: (§6)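 Rats pretreated orally at 0.1, 1 or 10 mg/kg (vehicle 20% cyclodextrin) 1 h before intracerebroventricular infusion of Y5-selective peptide agonist cPP, 0.6 nmol in normal saline; food intake recorded, n = 7–14 per group.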

Rattus norvegicus [20] = test: Antiobesity activity in po dosed cPP-induced feeding Sprague-Dawley rat model assessed as reduction in food intake measured 1 hr post cpp challenge; assay type: functional; how it was run: as §6
[21] = Lipophilicity, log D of the compound at pH 7.4; assay type: physicochemical; conditions: buffer

Cytochrome P450 3A4, sequence (P08684 whole entry): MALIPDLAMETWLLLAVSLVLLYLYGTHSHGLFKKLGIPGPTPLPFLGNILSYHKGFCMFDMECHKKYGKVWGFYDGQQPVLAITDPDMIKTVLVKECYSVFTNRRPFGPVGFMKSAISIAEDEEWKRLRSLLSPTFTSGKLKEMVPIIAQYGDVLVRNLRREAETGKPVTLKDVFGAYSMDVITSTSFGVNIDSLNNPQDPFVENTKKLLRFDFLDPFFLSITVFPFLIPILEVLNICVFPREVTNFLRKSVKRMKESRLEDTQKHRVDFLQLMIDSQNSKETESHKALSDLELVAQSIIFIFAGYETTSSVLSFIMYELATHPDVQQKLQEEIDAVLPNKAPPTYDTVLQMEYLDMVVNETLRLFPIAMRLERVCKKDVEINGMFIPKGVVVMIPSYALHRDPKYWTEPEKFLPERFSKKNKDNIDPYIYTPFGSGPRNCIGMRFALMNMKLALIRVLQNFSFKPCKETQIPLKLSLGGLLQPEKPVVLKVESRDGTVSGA
Cytochrome P450 2D6, sequence (P10635 whole entry): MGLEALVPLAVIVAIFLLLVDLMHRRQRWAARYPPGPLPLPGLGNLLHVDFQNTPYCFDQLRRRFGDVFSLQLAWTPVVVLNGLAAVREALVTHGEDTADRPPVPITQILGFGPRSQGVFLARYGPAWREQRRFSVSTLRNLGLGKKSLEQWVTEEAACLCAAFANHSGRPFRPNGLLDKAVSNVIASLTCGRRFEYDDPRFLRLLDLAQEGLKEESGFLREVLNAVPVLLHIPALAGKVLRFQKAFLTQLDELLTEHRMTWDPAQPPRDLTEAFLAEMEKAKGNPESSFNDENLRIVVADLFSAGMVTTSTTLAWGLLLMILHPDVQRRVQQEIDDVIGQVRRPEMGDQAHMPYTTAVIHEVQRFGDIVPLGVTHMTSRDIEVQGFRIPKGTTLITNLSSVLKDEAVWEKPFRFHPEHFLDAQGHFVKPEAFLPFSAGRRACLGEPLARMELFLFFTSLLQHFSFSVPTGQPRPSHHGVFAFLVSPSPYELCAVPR
Cytochrome P450 2C19, sequence (P33261 whole entry): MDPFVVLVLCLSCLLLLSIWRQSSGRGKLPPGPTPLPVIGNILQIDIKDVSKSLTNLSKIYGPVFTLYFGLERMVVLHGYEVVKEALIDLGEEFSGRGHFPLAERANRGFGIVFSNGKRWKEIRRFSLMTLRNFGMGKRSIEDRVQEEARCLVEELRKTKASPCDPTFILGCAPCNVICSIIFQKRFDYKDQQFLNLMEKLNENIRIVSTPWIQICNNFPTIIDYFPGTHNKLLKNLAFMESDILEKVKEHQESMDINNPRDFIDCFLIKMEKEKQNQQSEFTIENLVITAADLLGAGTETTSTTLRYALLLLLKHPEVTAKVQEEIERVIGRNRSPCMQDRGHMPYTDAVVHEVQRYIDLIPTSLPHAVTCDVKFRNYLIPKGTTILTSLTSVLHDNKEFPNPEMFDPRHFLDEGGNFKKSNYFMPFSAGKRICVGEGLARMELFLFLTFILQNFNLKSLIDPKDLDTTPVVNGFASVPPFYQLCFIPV

Question: What does the source list for `CC(C)S(=O)(=O)NC[C@H]1CC[C@H](NC(=O)CN2CCc3cc(Cl)ccc32)CC1`?
Answer: Tmax [1]: 48 min; concentration at 1 h [2]: 104 ng/g; Ki [3]: 0.0005 µM; Papp B→A (MDR [4]): 601 nm/s; fraction unbound [5]: 0.009; bioavailability [6]: 100%; concentration at 1 h [7]: 0.516 µg/mL; IC50 (Cytochrome P450 1A2): > 40 µM; concentration (Brain): 0.304 µM; Vd [8]: 1.9 L/kg; CLH (Liver microsomes [9]): 49 mL/min; solubility [10]: 154 µM (≈ 65.9 µg/mL); IC50 (Cytochrome P450 3A4): 0.7 µM; IC50 (Cytochrome P450 2C19): > 40 µM; IC50 (Cytochrome P450 2D6): > 40 µM; concentration at 1 h [11]: 0.295 µM; Papp A→B (MDR [12]): 23.1 nm/s; clearance [13]: 1.5 L/h/kg; concentration (Plasma): 5.61 µM; clearance [14]: 1.4 L/h/kg; concentration at 1 h [15]: 0.076 µg/mL; CLH (Liver microsomes [16]): 3.6 L/min; concentration at 1 h [17]: 11 ng/g; concentration at 1 h [18]: 1.7 µg/mL; Activity (Rattus norvegicus [19]): Active; Activity (Rattus norvegicus [20]): Dose-dependent effect; minimal effective dose (Rattus norvegicus [20]; read-out: MED): < 0.1 mg/kg; logD [21]: 3
